Active and inactive are the calls of the source. The calls are words filed in the database; no cut-off is given here.
Tests used:
[1] = biological target: T1, Prostaglandin E2 receptor EP3 subtype (Homo sapiens, UniProt P43115); assay: Displacement of [3H]PGE2 from human EP3R expressed in chem1 cells after 2hrs by beta counting; type: cell-based
T1 sequence (P43115 whole entry): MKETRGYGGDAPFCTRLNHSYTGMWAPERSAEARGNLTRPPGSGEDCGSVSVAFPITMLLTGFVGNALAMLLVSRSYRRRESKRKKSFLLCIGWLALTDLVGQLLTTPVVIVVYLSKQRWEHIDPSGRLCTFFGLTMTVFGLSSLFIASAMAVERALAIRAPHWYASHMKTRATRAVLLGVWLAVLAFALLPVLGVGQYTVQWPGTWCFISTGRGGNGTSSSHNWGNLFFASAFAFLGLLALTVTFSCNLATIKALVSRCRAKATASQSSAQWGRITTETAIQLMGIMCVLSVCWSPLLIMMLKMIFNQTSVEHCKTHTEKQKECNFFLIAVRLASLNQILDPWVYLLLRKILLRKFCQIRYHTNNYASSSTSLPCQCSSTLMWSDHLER
In short: (§1)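 Radioligand competition binding with [3H]PGE2 on recombinant human EP1, EP2, EP3 or EP4 receptor membrane preparations (ChemiSCREEN). Ki reported ± SEM.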

[2] = biological target: T2, Prostaglandin E2 receptor EP3 subtype (Homo sapiens) (UniProt P43115); assay: Binding affinity to EP3R in human HT-29 cytoplasm at 3 uM measured 72 hrs post FBS withdrawal by fluorescence microscopy
T2 sequence (whole entry): T1 sequence (P43115 whole entry)
In short: (§2)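 HT-29 colon adenocarcinoma cells. EP3R expression induced by 72 h FBS withdrawal; FBS-cultured cells served as control. Ligand incubated 1 h, or 24 h for the longer time point. Blue-emitting ligands used at 3 μM with propidium iodide counterstain. Red ligand used at 300 nM with DAPI nuclear stain. For displacement, ligand was followed by 3-fold excess competitor (9 μM or 900 nM) for 1 h. Read by confocal microscopy.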

[3] = Antiplatelet activity in human platelet rich plasma assessed as inhibition of PGE2/collagen-induced aggregation preincubated at 100 nM after 10 mins by light transmission aggregometry; type: functional
In short: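 Human platelet-rich plasma preincubated 10 min with ligand at 100 nM. Aggregation then triggered by collagen 0.25 μg/mL plus PGE2 1 μM. Read by light transmission aggregometry against unspiked PRP.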

[4] = biological target: T2, Prostaglandin E2 receptor EP3 subtype (Homo sapiens); assay: Binding affinity to EP3R in human HT-29 cells cultured in absence of FBS at 3 uM after 1 hr by fluorescence microscopy in presence of 3-fold excess of (E)-3-(2-((E)-3-(4-(Benzyloxy)-3- methoxyphenyl)prop-1-enyl)phenyl)acrylic acid; type: cell-based; in short: as §2
[5] = biological target: Prostaglandin E2 receptor EP2 subtype (Homo sapiens, UniProt P43116); assay: Displacement of [3H]PGE2 from human EP2R expressed in chem1 cells after 2hrs by beta counting; type: cell-based; in short: as §1
[6] = biological target: Prostaglandin E2 receptor EP4 subtype (Homo sapiens, UniProt P35408); assay: Displacement of [3H]PGE2 from human EP4R expressed in chem1 cells after 2hrs by beta counting; type: cell-based; in short: as §1
[7] = biological target: T3, Prostaglandin E2 receptor EP1 subtype (Homo sapiens, UniProt P34995); assay: Displacement of [3H]PGE2 from human EP1R expressed in chem1 cells after 2hrs by beta counting; type: cell-based; in short: as §1
T3 sequence (P34995 whole entry): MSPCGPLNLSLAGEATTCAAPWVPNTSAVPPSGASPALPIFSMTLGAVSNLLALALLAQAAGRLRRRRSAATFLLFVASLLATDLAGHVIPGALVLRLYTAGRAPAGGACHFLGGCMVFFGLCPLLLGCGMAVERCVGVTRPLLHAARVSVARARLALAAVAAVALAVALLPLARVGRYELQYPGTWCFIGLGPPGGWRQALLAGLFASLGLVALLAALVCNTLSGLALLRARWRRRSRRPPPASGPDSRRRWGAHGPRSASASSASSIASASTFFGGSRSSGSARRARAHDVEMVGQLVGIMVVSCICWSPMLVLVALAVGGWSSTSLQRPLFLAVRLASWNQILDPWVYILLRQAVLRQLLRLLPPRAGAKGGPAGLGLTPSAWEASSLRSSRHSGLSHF

[8] = biological target: T2, Prostaglandin E2 receptor EP3 subtype (Homo sapiens); assay: Induction of EP3R internalization in human HT-29 cells cultured in absence of FBS at 300 nM after 24 hrs by fluorescence microscopy; type: cell-based; in short: as §2
[9] = biological target: T2, Prostaglandin E2 receptor EP3 subtype (Homo sapiens); assay: Binding affinity to EP3R in human brain cerebral cortex at 1 uM after 1 hr by fluorescence imaging in presence of 100-fold excess of (E)-3-(2-((E)-3-(4-(Benzyloxy)-3- methoxyphenyl)prop-1-enyl)phenyl)acrylic acid; type: tissue-based
In short: (§3)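 Human cerebral cortex and globus pallidus sections incubated 1 h with 1 μM red pyryllium ligand. For displacement, 100 μM competitor was added. Imaged by confocal fluorescence microscopy.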

[10] = biological target: T2, Prostaglandin E2 receptor EP3 subtype (Homo sapiens); assay: Binding affinity to EP3R in human HT-29 cells cultured in absence of FBS at 300 nM after 1 hr by fluorescence microscopy; type: cell-based; in short: as §2
[11] = biological target: T2, Prostaglandin E2 receptor EP3 subtype (Homo sapiens); assay: Binding affinity to EP3R in human HT-29 cells cultured in absence of FBS at 300 nM after 24 hrs by fluorescence microscopy; type: cell-based; in short: as §2
[12] = biological target: T2, Prostaglandin E2 receptor EP3 subtype (Homo sapiens); assay: Binding affinity to EP3R in human platelet rich plasma preincubated at 5 uM for 10 mins by FACS analysis
In short: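 Human platelet-rich plasma preincubated 10 min with 5 μM red fluorescent ligand. Analysed by flow cytometry (FACS) in the red channel against untreated PRP. Scatter cloud inspected as a check on platelet activation.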

[13] = biological target: T2, Prostaglandin E2 receptor EP3 subtype (Homo sapiens); assay: Binding affinity to EP3R in human platelet at 1 uM after 1 hr by fluorescence imaging
In short: (§4)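 Fixed human platelets on flow-chamber slides incubated 1 h with 1 μM red fluorescent ligand. For displacement, 1 mM competitor was added. Read by fluorescence imaging.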

[14] = biological target: T2, Prostaglandin E2 receptor EP3 subtype (Homo sapiens); assay: Binding affinity to EP3R in human brain globus pallidus at 1 uM after 1 hr by fluorescence imaging; type: tissue-based; in short: as §3
Kidney = assay: Drug uptake in EP3R-/- mouse kidney at 1 uM after 1 hr by fluorescence imaging; type: ADME, tissue-based
In short: (§5)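 Kidney tissue from C57Bl6 wild-type and EP3−/− mice incubated 1 h with 1 μM red pyryllium-labelled ligand. Imaged by confocal laser scanning fluorescence microscopy. Renal artery autofluorescence recorded separately.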

[15] = biological target: T2, Prostaglandin E2 receptor EP3 subtype (Homo sapiens); assay: Binding affinity to EP3R in human platelet at 1 uM after 1 hr by fluorescence imaging in presence of 1 mM (E)-3-(2-((E)-3-(4-(Benzyloxy)-3- methoxyphenyl)prop-1-enyl)phenyl)acrylic acid; in short: as §4
[16] = biological target: T2, Prostaglandin E2 receptor EP3 subtype (Homo sapiens); assay: Binding affinity to EP3R in human brain globus pallidus at 1 uM after 1 hr by fluorescence imaging in presence of 100-fold excess of (E)-3-(2-((E)-3-(4-(Benzyloxy)-3- methoxyphenyl)prop-1-enyl)phenyl)acrylic acid; type: tissue-based; in short: as §3
[17] = biological target: T4, Prostaglandin E2 receptor EP3 subtype (Mus musculus) (UniProt P30557); assay: Binding affinity to EP3R in C57bl6 mouse kidney arterial smooth muscle cells at 1 uM after 1 hr by fluorescence imaging; in short: as §5
T4 sequence (whole entry): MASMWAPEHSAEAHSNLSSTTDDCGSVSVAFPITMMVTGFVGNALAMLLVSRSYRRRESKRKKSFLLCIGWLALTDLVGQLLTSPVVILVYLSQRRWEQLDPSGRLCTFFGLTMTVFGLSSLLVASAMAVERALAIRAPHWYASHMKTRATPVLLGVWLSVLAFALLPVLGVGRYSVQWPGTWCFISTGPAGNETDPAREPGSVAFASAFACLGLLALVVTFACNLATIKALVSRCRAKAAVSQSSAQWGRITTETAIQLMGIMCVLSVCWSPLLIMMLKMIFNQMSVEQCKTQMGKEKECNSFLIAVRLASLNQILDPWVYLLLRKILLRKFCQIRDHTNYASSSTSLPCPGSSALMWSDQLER

[18] = biological target: T2, Prostaglandin E2 receptor EP3 subtype (Homo sapiens); assay: Binding affinity to EP3R in human HT-29 cells cultured in absence of FBS at 300 nM after 1 hr by fluorescence microscopy in presence of 3-fold excess of (E)-3-(2-((E)-3-(4-(Benzyloxy)-3- methoxyphenyl)prop-1-enyl)phenyl)acrylic acid; type: cell-based; in short: as §2
[19] = biological target: T2, Prostaglandin E2 receptor EP3 subtype (Homo sapiens); assay: Induction of EP3R-mediated platelet activation in human platelet rich plasma at 5 uM after 10 mins by FACS analysis
[20] = biological target: T2, Prostaglandin E2 receptor EP3 subtype (Homo sapiens); assay: Binding affinity to EP3R in human brain cerebral cortex at 1 uM after 1 hr by fluorescence imaging; type: tissue-based; in short: as §3
[21] = biological target: T4, Prostaglandin E2 receptor EP3 subtype (Mus musculus); assay: Binding affinity to EP3R in C57bl6 mouse cortical collecting tubuli epithelial cells at 1 uM after 1 hr by fluorescence imaging; type: cell-based; settings: Epithelial cell; in short: as §5

Prostaglandin E2 receptor EP4 subtype, sequence (P35408 whole entry): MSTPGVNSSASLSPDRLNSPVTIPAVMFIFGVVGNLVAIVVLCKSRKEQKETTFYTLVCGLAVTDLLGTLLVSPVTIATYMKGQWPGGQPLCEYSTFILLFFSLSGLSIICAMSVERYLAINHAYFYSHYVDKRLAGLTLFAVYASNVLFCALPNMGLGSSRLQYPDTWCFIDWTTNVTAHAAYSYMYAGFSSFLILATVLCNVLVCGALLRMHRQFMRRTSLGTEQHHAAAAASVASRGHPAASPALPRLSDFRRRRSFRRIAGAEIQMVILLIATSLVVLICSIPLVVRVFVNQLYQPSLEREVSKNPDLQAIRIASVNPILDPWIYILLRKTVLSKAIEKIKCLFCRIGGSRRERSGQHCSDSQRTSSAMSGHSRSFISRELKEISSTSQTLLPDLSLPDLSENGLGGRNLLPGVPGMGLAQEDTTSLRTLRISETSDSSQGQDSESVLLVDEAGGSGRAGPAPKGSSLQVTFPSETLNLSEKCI
Prostaglandin E2 receptor EP2 subtype, sequence (P43116 whole entry): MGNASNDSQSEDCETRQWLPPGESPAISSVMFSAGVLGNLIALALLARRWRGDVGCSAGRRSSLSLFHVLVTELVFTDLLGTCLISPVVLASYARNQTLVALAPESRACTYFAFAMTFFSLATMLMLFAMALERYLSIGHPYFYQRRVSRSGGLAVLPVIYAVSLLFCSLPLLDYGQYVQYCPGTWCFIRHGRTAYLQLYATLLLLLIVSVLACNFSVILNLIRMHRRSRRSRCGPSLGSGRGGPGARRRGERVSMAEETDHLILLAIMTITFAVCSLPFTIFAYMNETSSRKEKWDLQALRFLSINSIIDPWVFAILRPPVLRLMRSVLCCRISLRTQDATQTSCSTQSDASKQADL

SMILES	Ki [1]	Activity [2]	inhibition at 0.1 µM [3]	Ki [5]	Ki [6]	Ki [7]	other results
COc1cc(C/C=C/c2ccccc2/C=C/C(=O)O)ccc1OCCNc1ccc([N+](=O)[O-])cc1[N+](=O)[O-]	0.0234 µM	60%	40%				
COc1cc(C/C=C/c2ccccc2/C=C/C(=O)O)ccc1OCCn1cc2ccccc2c1C#N	0.018 µM	58%	40%	4.26 µM	3.18 µM	16 µM	Activity [4]: inactive
COc1cc(C/C=C/c2ccccc2/C=C/C(=O)O)ccc1OCC[n+]1c(C)cc(/C=C/c2ccc(N(C)C)cc2)cc1C	0.218 µM		40%				
COc1cc(C/C=C/c2ccccc2/C=C/C(=O)O)ccc1OCC[n+]1c(C)cc(/C=C/C=C/c2ccc(N(C)C)cc2)cc1C.F[B-](F)(F)F	0.135 µM		40%	2.94 µM	0.902 µM	68.6 µM	Activity [8]: inactive; Activity [9]: inactive; Activity [10]: Active; Activity [11]: Active; Activity [12]: 50%; Activity [13]: Active; Activity [14]: Active; Drug uptake (Kidney): Not Active; Activity [15]: inactive; Activity [16]: inactive; Activity [17]: Active; Activity [18]: inactive; Activity [19]: inactive; Activity [20]: Active; Activity [21]: Active
COc1cc(C/C=C/c2ccccc2/C=C/C(=O)NS(=O)(=O)c2cccs2)ccc1OCc1ccccc1			40%	2.41 µM	4.3 µM	2.44 µM	
COc1cc(C/C=C/c2ccccc2/C=C/C(=O)O)ccc1OCc1ccccc1			40%	1.73 µM	6.31 µM	151 µM	
COc1cc(C/C=C/c2ccccc2/C=C/C(=O)NS(=O)(=O)c2cccs2)ccc1OCCn1cc2ccccc2c1C#N	0.026 µM	55%	40%	10.8 µM	9.45 µM	20.3 µM	
COc1cc(C/C=C/c2ccccc2/C=C/C(=O)O)ccc1OCCN	1.5 µM		40%				
COc1cc(C/C=C/c2ccccc2/C=C/C(=O)O)ccc1OCCNC(=S)Nc1ccc(-c2c3ccc(=O)cc-3oc3cc(O)ccc23)c(C(=O)O)c1	0.678 µM		40%				
COc1cc(C/C=C/c2ccccc2/C=C/C(=O)O)ccc1OCCNC(=S)Nc1ccc(C(=O)O)c(-c2c3ccc(=O)cc-3oc3cc(O)ccc23)c1	1.26 µM		40%				
